Test results reported in BindingDB's records for doi:10.1021/np5000704 (University of North Carolina At Greensboro, 2014).
Positions of bridges follow the written chain, without caps; N, C: chain ends. Residues, ends and D or L forms follow the SMILES beside them.

Molecular target: T1, Accessory gene regulator protein A (Staphylococcus aureus, UniProt P0A0I7)
T1 sequence (P0A0I7 whole entry): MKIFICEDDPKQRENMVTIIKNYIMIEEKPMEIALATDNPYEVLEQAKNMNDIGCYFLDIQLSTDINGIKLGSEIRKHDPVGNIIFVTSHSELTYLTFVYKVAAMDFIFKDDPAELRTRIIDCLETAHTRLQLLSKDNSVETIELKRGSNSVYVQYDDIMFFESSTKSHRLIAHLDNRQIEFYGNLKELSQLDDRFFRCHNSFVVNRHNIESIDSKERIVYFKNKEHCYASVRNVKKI
Experiment: Inhibition of AGR quorum sensing system in methicillin-resistant Staphylococcus aureus AH2759 incubated for 15 hrs by P3-LUX reporter gene assay
Outline: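 S. aureus AH2759 (USA300 LAC, plasmid agr P3-luxABCDE) grown overnight in TSB with chloramphenicol 10 μg/mL, then diluted to a final 1:500. Compounds were added at 0.1–1000 μM final with 1% DMSO. Incubated at 37 °C with 250 rpm shaking. OD600 and luminescence were read hourly from 15 h. IC50 came from a weighted four-parameter logistic fit of OD-normalized luminescence; growth-delayed wells were excluded. AIP-2 (2–500 nM) was the control.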

Compound	IC50 [µM]
O=C1c2cc(O)cc(O)c2C(=O)c2c(O)cc(CO)cc21	8.1
C[C@H](O)Cc1cc(O)c2c(c1)C(=O)c1cc(O)cc(O)c1C2=O	8.9
CC(=O)Cc1cc(O)c2c(c1)C(=O)c1cc(O)cc(O)c1C2=O	19.8
C[C@@H](O)[C@@H](O)c1cc(O)c2c(c1)C(=O)c1cc(O)cc(O)c1C2=O	26.5
CC(=O)C(O)c1cc(O)c2c(c1)C(=O)c1cc(O)cc(O)c1C2=O (stereo not given)	30.1
O=C(O)c1cc(O)c2c(c1)C(=O)c1cc(O)c(O)c(O)c1C2=O	120
CC(C)C[C@@H]1NC(=O)[C@H](CO)NC(=O)[C@H](CO)NC(=O)[C@@H](NC(=O)[C@H](C)NC(=O)[C@H](CC(N)=O)NC(=O)[C@@H](NC(=O)CN)C(C)C)CSC(=O)[C@H](Cc2ccccc2)NC1=O (H-GVNACSSLF; thioester 5-C)	0.012
Cc1cc(O)c2c(c1)C(=O)c1cc(O)cc(O)c1C2=O [1,3,8-trihydroxy-6-methylanthra-9,10-quinone]	17.1
O=C(O)c1cc(O)c2c(c1)C(=O)c1cc(O)c(Cl)c(O)c1C2=O [6-chloro-4,5,7-trihydroxy-9,10-dioxo-9,10-dihydroanthracene-2-carboxylic acid]	37.8
O=C(O)c1cc(O)c2c(c1)C(=O)c1cc(O)cc(O)c1C2=O [MLS000876948]	30.6
